The source of these data is ChEMBL document CHEMBL4428128, “Design, synthesis, crystal structure, biological evaluation and molecular docking studies of carbazole-arylpiperazine derivatives” (Bioorg Med Chem, 2016).

In assay [1] the target is T1, Alpha-1A adrenergic receptor (Rattus norvegicus, UniProt P43140).
T1 sequence (P43140 whole entry): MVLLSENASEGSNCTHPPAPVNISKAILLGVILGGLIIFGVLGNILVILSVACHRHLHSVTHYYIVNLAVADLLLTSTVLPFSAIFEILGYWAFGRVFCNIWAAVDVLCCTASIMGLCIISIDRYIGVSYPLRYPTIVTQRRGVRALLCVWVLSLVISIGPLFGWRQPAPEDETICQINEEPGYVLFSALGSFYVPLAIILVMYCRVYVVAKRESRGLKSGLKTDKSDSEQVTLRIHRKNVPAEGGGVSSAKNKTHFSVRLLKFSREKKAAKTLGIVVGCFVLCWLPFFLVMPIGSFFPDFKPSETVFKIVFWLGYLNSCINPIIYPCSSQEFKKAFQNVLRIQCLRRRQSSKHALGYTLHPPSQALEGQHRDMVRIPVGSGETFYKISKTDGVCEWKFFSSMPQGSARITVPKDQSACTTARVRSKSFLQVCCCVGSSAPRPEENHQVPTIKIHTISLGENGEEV
In words: Antagonistic activity at alpha1A adrenoceptor in Sprague-Dawley rat vas deferens assessed as inhibition of noradrenaline-induced contractions after 0.5 hrs in presence of alpha2/beta adrenoceptor blocker yohimbine, propranolol by Schild plot analysis. To be noted: read-out: pA2 (converted).

Assay [2] addresses T2, Alpha-1B adrenergic receptor (Rattus norvegicus, UniProt P15823).
T2 sequence (P15823 whole entry): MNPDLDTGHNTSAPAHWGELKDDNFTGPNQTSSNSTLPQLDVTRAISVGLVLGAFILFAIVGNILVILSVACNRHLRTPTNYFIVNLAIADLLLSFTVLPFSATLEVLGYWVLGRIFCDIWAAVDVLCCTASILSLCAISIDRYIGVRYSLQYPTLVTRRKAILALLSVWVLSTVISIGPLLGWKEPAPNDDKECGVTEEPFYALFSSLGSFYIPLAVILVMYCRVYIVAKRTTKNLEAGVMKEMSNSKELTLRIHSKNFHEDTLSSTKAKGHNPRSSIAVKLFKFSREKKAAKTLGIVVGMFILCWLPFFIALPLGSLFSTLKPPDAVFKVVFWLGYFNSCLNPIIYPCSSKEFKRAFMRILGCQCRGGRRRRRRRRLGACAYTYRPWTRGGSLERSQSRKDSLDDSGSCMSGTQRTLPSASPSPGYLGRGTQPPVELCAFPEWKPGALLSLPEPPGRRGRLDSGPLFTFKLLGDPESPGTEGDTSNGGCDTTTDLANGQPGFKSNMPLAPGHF
In words: Antagonistic activity at alpha1B adrenoceptor in Sprague-Dawley rat spleen assessed as inhibition of noradrenaline-induced contractions after 0.5 hrs in presence of alpha2/beta adrenoceptor blocker yohimbine, propranolol by Schild plot analysis. Type of assay: tissue-based. The conditions noted are these: read-out: pA2 (converted).

The target of assay [3] is T3, Alpha-1D adrenergic receptor (Rattus norvegicus, UniProt P23944).
T3 sequence (P23944 whole entry): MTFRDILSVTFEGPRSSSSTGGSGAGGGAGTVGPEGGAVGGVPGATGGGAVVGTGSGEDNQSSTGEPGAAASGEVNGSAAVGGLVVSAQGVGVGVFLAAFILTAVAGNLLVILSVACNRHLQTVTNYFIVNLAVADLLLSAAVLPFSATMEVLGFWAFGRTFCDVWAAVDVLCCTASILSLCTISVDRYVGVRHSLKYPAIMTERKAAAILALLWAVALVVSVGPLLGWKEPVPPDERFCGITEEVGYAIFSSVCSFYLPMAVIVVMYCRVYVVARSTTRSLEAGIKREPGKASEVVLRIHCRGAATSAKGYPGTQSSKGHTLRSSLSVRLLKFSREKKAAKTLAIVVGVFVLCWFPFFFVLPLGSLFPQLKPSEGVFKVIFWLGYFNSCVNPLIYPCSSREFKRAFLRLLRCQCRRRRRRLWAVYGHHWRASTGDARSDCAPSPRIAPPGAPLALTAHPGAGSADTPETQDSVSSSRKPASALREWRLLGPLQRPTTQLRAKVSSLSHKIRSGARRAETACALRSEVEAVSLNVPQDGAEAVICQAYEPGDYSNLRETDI
In words: Antagonistic activity at alpha1D adrenoceptor in Sprague-Dawley rat thoracic aorta assessed as inhibition of noradrenaline-induced contractions after 0.5 hrs in presence of alpha2/beta adrenoceptor blocker yohimbine, propranolol by Schild plot analysis. To be noted: read-out: pA2 (converted). Put shortly: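 Isolated tissue rings (aorta rings about 4 mm) held in Krebs–Henseleit buffer (pH 7.4, 37 °C, O2/CO2 19:1), equilibrated 1.5 h under optimal tension, primed three times with noradrenaline, then washed. Antagonist preincubated 0.5 h. Noradrenaline concentration–response curves run 1 h apart, without and with antagonist, in continuous yohimbine and propranolol. Responses expressed as % of pre-incubation NA Emax.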

Assay [4] is filed under the species Rattus norvegicus. In words: Selectivity ratio of antilog of change in pA2 for alpha1D adrenoceptor in Sprague-Dawley rat thoracic aorta to antilog of change in pA2 for alpha1A adrenoceptor in Sprague-Dawley rat vas deferens.
For assay [5], the species on record is Rattus norvegicus. The assay is described as follows: Selectivity ratio of antilog of change in pA2 for alpha1D adrenoceptor in Sprague-Dawley rat thoracic aorta to antilog of change in pA2 for alpha1B adrenoceptor in Sprague-Dawley rat spleen.
The species entered for assay [6] is Rattus norvegicus. The assay is described as follows: Selectivity ratio of antilog of change in pA2 for alpha1A adrenoceptor in Sprague-Dawley rat vas deferens to antilog of change in pA2 for alpha1B adrenoceptor in Sprague-Dawley rat spleen.

Take `COc1ccc(OC)c(N2CCN(CC(O)COc3cccc4[nH]c5ccccc5c34)CC2)c1` (configuration not stated): the Kb is 0.437 µM in assay [1], 0.0741 µM in assay [2] and 0.141 µM in assay [3]. Moreover, the Selectivity ratio in the assay listed under Rattus norvegicus [4] was 3.1; in the assay listed under Rattus norvegicus [5], 0.5; in the assay filed under Rattus norvegicus [6] it was 0.2.

As to `COc1ccc(N2CCN(CC(O)COc3cccc4[nH]c5ccccc5c34)CC2)cc1` (configuration not stated), the values for the Kb in assay [1], in assay [2] and in assay [3] were 1.86 µM, 6.92 µM and 0.0871 µM, respectively. In addition, the Selectivity ratio in the assay filed under Rattus norvegicus [4] amounted to 21.4; in the assay listed under Rattus norvegicus [5], 79.4; in the assay listed under Rattus norvegicus [6], 3.7.
